Values after ≈ are worked out from the molar mass of the structure shown.
What was measured:
Trypanosoma cruzi = assay: Antichagasic activity against Trypanosoma cruzi; type: functional, organism-based
THP-1 [1] = assay: Antiinflammatory activity in human THP1 cells assessed as inhibition of LPS-induced TNFalpha at 10 uM by ELISA; type: functional
How it was run: (§1)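 THP-1 cells grown in RPMI 1640 with 10% FBS, penicillin and streptomycin, then differentiated with PMA. After plating, cells took test compound or vehicle (0.5% DMSO) for 30 min at 37 °C. LPS (E. coli 0127:B8) was then added and plates were kept 24 h at 37 °C, 5% CO2. Supernatant TNF-α and IL-6 measured by ELISA. Percent inhibition was taken against control, and IC50 by nonlinear regression.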

THP-1 [2] = assay: Antiinflammatory activity in human THP1 cells assessed as inhibition of LPS-induced TNFalpha at 30 uM by ELISA; type: functional; how it was run: as §1
THP-1 [3] = assay: Antiinflammatory activity in human THP1 cells assessed as inhibition of IL6 at 10 uM by ELISA; type: functional; how it was run: as §1
THP-1 [4] = assay: Cytotoxicity against human THP1 cells at 10 uM; type: functional
How it was run: (§2)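 PMA-differentiated THP-1 cells in RPMI 1640 with 10% FBS were pretreated 30 min at 37 °C with compound or vehicle (0.5% DMSO). They were then stimulated with LPS for 24 h at 37 °C, 5% CO2. Viability was scored with CCK-8 in the same wells as the cytokine assay.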

Phosphodiesterase 4 = Phosphodiesterase 4 (Homo sapiens, UniProt P27815+Q08499+Q07343+Q08493); assay: Inhibition of PDE4 in human U937 cells by cAMP SPA enzyme assay; type: cell-based; settings: u-937
PBMC = assay: Antiinflammatory activity in […] PBMC assessed as inhibition of LPS-induced TNFalpha by ELISA; type: functional, cell-based; settings: Homo sapiens
[5] = target: Cyclin-dependent kinase 1/cyclin B1 (Homo sapiens, UniProt P06493); assay: Inhibition of CDK1/cyclinB; type: protein-complex assay
Escherichia coli = assay: Antimicrobial activity against Escherichia coli; type: functional, organism-based
Candida albicans = assay: Antimicrobial activity against Candida albicans; type: functional, organism-based
[6] = target: Mitogen-activated protein kinase 14 (Homo sapiens, UniProt Q16539); assay: Inhibition of p38alpha MAPK
Mus musculus = assay: Inhibition of LPS-induced TNFalpha release in mouse at 20 mg/kg, po; type: functional
THP-1 [7] = assay: Antiinflammatory activity in human THP1 cells assessed as inhibition of LPS-induced TNFalpha by ELISA; type: functional, cell-based; how it was run: as §1
THP-1 [8] = assay: Antiinflammatory activity in human THP1 cells assessed as inhibition of LPS-induced IL6 by ELISA; type: functional, cell-based; how it was run: as §1
THP-1 [9] = assay: Cytotoxicity against human THP1 cells; type: functional, cell-based; how it was run: as §2
THP-1 [10] = assay: Antiinflammatory activity in human THP1 cells assessed as inhibition of LPS-induced TNFalpha at 1 uM by ELISA; type: functional; how it was run: as §1
THP-1 [11] = assay: Antiinflammatory activity in human THP1 cells assessed as inhibition of LPS-induced IL6 at 1 uM by ELISA; type: functional; how it was run: as §1
THP-1 [12] = assay: Cytotoxicity against human THP1 cells at 1 uM; type: functional; how it was run: as §2

Mitogen-activated protein kinase 14, sequence (Q16539 whole entry): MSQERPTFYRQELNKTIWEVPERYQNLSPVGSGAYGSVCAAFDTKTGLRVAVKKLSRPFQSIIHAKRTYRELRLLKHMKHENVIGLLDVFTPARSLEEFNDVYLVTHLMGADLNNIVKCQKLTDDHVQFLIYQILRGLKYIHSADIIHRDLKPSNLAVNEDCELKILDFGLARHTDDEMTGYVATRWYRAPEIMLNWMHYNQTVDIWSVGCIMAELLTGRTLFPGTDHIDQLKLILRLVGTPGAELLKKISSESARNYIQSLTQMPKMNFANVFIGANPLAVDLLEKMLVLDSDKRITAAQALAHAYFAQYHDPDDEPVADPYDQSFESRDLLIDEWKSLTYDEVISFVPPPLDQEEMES
Cyclin-dependent kinase 1/cyclin B1, sequence (P06493 whole entry): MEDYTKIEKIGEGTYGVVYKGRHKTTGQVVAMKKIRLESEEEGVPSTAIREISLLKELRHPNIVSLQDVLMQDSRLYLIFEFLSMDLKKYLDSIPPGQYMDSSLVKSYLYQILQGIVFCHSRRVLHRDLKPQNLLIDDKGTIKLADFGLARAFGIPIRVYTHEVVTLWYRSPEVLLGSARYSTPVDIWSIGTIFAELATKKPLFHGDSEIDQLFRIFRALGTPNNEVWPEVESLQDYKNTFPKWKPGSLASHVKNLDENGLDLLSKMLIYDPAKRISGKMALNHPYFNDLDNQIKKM
Cyclin-dependent kinase 1/cyclin B1, sequence (P14635 whole entry, further chain): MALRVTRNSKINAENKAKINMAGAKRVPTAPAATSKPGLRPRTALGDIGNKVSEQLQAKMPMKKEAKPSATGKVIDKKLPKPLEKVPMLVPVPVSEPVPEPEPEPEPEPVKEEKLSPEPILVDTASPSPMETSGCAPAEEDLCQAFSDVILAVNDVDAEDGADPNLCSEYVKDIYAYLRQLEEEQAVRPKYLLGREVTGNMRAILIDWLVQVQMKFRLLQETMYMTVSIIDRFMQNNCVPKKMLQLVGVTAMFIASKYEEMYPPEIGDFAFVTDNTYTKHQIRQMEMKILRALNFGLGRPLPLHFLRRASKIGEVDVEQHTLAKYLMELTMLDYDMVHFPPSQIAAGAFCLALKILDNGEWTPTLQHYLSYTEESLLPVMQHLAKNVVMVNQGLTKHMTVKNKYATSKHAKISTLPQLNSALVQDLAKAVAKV

Cc1nn(-c2ccccc2)c2nc(-c3ccccc3)cc(C(=O)N/N=C/c3ccc(O)cc3)c12
IC50 (Trypanosoma cruzi): 1.9 mg/L (≈ 4.25 µM)

CCO[C@@H](C1=CC2C(C)=NN(c3ccccc3)C2N=C1)[C@H](OC)[C@@H](O)COC (stereo partly specified)
inhibition at 10 µM (THP-1 [1]): 19%
inhibition at 30 µM (THP-1 [2]): 30%
inhibition at 10 µM (THP-1 [3]): 44%
inhibition at 10 µM (THP-1 [4]): 4%

CCn1ncc2c(-c3cncc(C)c3)c(/C=C/C(=O)O)cnc21
IC50 (Phosphodiesterase 4): > 1 µM
IC50 (PBMC): 0.0157 µM

CC(=O)OCCCc1cnc2ccnn2c1
inhibition at 10 µM (THP-1 [1]): 13%
inhibition at 10 µM (THP-1 [3]): 66%
inhibition at 10 µM (THP-1 [4]): 0%

Cc1nn(C)c2ncc(CCCO)cc12
inhibition at 10 µM (THP-1 [1]): 6%
inhibition at 10 µM (THP-1 [3]): 27%
inhibition at 10 µM (THP-1 [4]): 7%

Cc1ccc(-c2cc3ncc(CCCO)cn3n2)cc1
inhibition at 10 µM (THP-1 [1]): 0%
inhibition at 10 µM (THP-1 [3]): 0%
inhibition at 10 µM (THP-1 [4]): 9%

CC(=O)OCCCc1cnc2ncnn2c1
inhibition at 10 µM (THP-1 [1]): 7%
inhibition at 10 µM (THP-1 [3]): 45%
inhibition at 10 µM (THP-1 [4]): 0%

CCn1ncc2cc(CCCOC(C)=O)cnc21
inhibition at 10 µM (THP-1 [1]): 0%
inhibition at 10 µM (THP-1 [3]): 16%
inhibition at 10 µM (THP-1 [4]): 13%

CCNCc1cncc(-c2cnc3c(c2)C(c2nc4cc(F)ccc4[nH]2)N=N3)c1 (stereo unspecified)
IC50 [5]: 0.0007 µM

CCO[C@@H](C1=CC2C(C)=NN(c3ccccc3)C2N=C1)[C@H](O)[C@@H](O)CO (stereo partly specified)
inhibition at 10 µM (THP-1 [1]): 3%
inhibition at 10 µM (THP-1 [3]): 44%
inhibition at 10 µM (THP-1 [4]): 9%

COc1cc(-c2cc(-c3ccc(Cl)c(Cl)c3)nc3[nH]nc(C)c23)cc(OC)c1OC
IC50 (Escherichia coli): 22 µM
IC50 (Candida albicans): 18 µM

COc1ccc(C(=O)NN2CCOCC2)cc1-c1n[nH]c2nc(Nc3ccc(F)cc3F)ccc12
IC50 [6]: 0.0007 µM
inhibition in vivo at 20 mg/kg (Mus musculus): 97%

Cc1nn(C)c2ncc(C(=O)c3cc(F)ccc3O)cc12
inhibition at 10 µM (THP-1 [1]): 0%
inhibition at 10 µM (THP-1 [3]): 34%
inhibition at 10 µM (THP-1 [4]): 19%

Cc1ccc(O)c(C(=O)c2cnc3onc(C)c3c2)c1
IC50 (THP-1 [7]): > 100 µM
IC50 (THP-1 [8]): 0.16 µM
IC50 (THP-1 [9]): > 100 µM
inhibition at 10 µM (THP-1 [1]): 5%
inhibition at 10 µM (THP-1 [3]): 58%
inhibition at 10 µM (THP-1 [4]): 16%

COC[C@H](O)[C@@H](OC)[C@@H](OC)c1cnc2cc(-c3ccc(C)cc3)nn2c1
inhibition at 10 µM (THP-1 [1]): 18%
inhibition at 30 µM (THP-1 [2]): 30%
inhibition at 10 µM (THP-1 [3]): 34%
inhibition at 10 µM (THP-1 [4]): 3%

Cc1ccc(O)c(C(=O)c2cnc3nc4ccccc4n3c2)c1
inhibition at 10 µM (THP-1 [1]): 5%
inhibition at 10 µM (THP-1 [3]): 32%
inhibition at 10 µM (THP-1 [4]): 37%

CCO[C@@H](C1=CC2C(c3ccc(OC)cc3)=NN(c3ccccc3)C2N=C1)[C@H](OC)[C@@H](O)COC (stereo partly specified)
inhibition at 10 µM (THP-1 [1]): 15%
inhibition at 30 µM (THP-1 [2]): 30%
inhibition at 10 µM (THP-1 [3]): 35%
inhibition at 10 µM (THP-1 [4]): 6%

C[C@@H]1C[C@H]2[C@@H]3CCC4=CC(=O)C=C[C@]4(C)[C@@]3(F)[C@@H](O)C[C@]2(C)[C@@]1(O)C(=O)CO [DEXAMETHASONE]
IC50 (THP-1 [7]): 0.05 µM
IC50 (THP-1 [8]): 0.007 µM
IC50 (THP-1 [9]): > 100 µM
inhibition at 1 µM (THP-1 [10]): 72%
inhibition at 1 µM (THP-1 [11]): 94%
inhibition at 1 µM (THP-1 [12]): 0%
